M4 PAM = potentiates acetylcholine response at human M4 receptor | P08173 | AID 624126 | CHO-K1 hM4/Gqi5, Fluo-8 calcium fluorescence, ACh EC20; 0% = ACh EC20, 100% = maximal ACh | activation, % at 3 µM | 0.4% of 360,000 active;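 active = activation above its plate's cutoff, the mean activation of sample wells plus 3 SD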
CHRM5 antagonist = antagonists of human muscarinic M5 receptor (CHRM5). P08912. CHO-hM5 cells, Fluo-8 calcium fluorescence, ACh EC80. inhibition, % at 3 µM. 0.59% of 360,000 active. AID 624040;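 active = inhibition above a per-plate cutoff, the mean of that plate's test compounds plus 3 SD, cut at about 27% in these data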;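 also: 0% = acetylcholine EC80 with DMSO and 100% = DMSO without agonist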
Target sequence (P08912 whole entry, looked up): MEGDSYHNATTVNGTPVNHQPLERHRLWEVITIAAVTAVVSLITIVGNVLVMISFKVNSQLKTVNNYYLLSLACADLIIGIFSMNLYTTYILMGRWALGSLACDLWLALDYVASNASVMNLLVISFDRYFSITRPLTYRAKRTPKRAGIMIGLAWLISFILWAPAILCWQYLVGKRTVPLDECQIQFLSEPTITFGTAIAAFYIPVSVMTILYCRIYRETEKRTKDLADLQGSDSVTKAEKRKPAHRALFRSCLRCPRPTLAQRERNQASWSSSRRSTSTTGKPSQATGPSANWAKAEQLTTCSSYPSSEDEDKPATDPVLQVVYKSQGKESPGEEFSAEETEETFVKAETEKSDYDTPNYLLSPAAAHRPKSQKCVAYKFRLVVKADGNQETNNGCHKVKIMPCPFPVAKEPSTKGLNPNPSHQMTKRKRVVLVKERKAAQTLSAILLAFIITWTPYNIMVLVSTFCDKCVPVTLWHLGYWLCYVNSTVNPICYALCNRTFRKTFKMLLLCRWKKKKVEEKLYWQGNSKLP
M4 ag = CHRM4 agonism in calcium assay. P08173. CHO-K1 hM4/Gqi5, Fluo-8 calcium fluorescence; vehicle 0%, full acetylcholine response 100%. activation, % at 3 µM. 0.14% of 360,000 active;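 active = activation above the run mean over all test wells plus 3 SD, cut at about 32% in these data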;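 also: peak over basal fluorescence ratio per well then scaled between controls; 0% = DMSO wells and 100% = acetylcholine at EC100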
CHRM5 PAM = positive allosteric modulators of human muscarinic M5 receptor; P08912; CHO-K1 hM5, Fluo-8 calcium, ACh EC20 PAM; 0% = ACh EC20, 100% = ACh EC100; activation, % at 3 µM; 0.3% of 360,000 active; AID 624038;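 active = activation above the run cutoff, the mean activation of all test compounds plus 3 SD, cut at about 18% in these data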
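Test system: CHO-K1 hM5 cells / Doses: single-point, 3 µM nominal / Times: Post-acetylcholine fluorescence recording 140 s / Technique: Fluo-8 calcium fluorescence / Measure: Max/basal fluorescence ratio as % of EC20–EC100 ACh window / Benchmarks: low control EC20 acetylcholine (0%), high control EC100 acetylcholine (100%) / Replicates: one well per compound, no replicates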
CHRM4 antagonist = antagonists of human muscarinic M4 receptor (CHRM4) | P08173 | CHO-hM4 cells, ACh EC80, Fluo-8 calcium fluorescence | inhibition, % at 3 µM | 0.73% of 360,000 active | AID 624125;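 active = inhibition above its plate's cutoff, the mean inhibition of sample wells plus 3 SD, cut at about 27% in these data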;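 also: 0% = acetylcholine EC80 with DMSO and 100% = DMSO without agonist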
M5 ag = CHRM5 agonism in calcium assay; P08912; CHO-K1 hM5 cells, Fluo-8 calcium fluorescence; 0% DMSO wells, 100% maximal acetylcholine response; activation, % at 3 µM; 0.19% of 360,000 active; AID 624037;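 active = activation above the run's mean over test compounds plus 3 SD, cut at about 23% in these data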;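 also: signal is peak over basal fluorescence ratio across the kinetic read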
An asterisk follows results filed as active; ! = a repeat was not active. The list is not random: actives were taken first. Their share in the collection is about 1.8%.

SMILES	M4 PAM	CHRM5 antagonist	M4 ag	CHRM5 PAM	CHRM4 antagonist	M5 ag
C[N+](C)(CCOc1ccccc1)Cc1ccccc1	-4.2	6.6	0.2	-4.8	7.5	-1.6
CN(C)S(=O)(=O)c1cccc(NC(=O)c2ccccc2OCc2ccc(F)cc2)c1	-8.5	5.2	10.8	-3.5	-26.5	2.1
CCNCCC(=O)N1c2ccccc2Sc2ccc(C(F)(F)F)cc21	-16.5	99.8*	3.9	-33.2	95.7*	-21.4
OCCN1CCN(C2Cc3cc(Cl)ccc3Sc3ccc(Cl)cc32)CC1 (configuration not stated) (tested in a mixture with another compound)	-16.7	8.1	13.2	-10.8	20.9	-8.9
COc1ccc(-c2nc3ccccc3c(=O)n2CC(C)C)cc1	-3.3	9.3	0.1	-3.4	-2.6	-7.4
CCC(=O)N(Cc1ccco1)c1nc(-c2ccc(OC)cc2)cs1	-3.6	1.1	-0.8	-1.7	3.3	-2.4
CCN(CC)CCCN(C(=O)c1ccc(F)cc1)c1nc(-c2ccc(OC)cc2)cs1	58.6*	3.8	16.1	1.4	45.7*	-14.1
Cc1ccc2oc(C(=O)Nc3ccc(S(=O)(=O)Nc4onc(C)c4C)cc3)c(C)c2c1	1.0	12.7	-0.1	47.6*	1.9	0.2
O=C(NCCN1CCC(n2c(=O)[nH]c3ccccc32)CC1)N1c2ccccc2Sc2ccccc21	-13.6	11.3	11.2	-21.1	17.0	-3.8
CCN1/C(=C/c2ccc3cc(C)ccc3[n+]2CC)Sc2cc(C)ccc21	-16.6	41.7*	11.2	-21.9	16.9	7.8
CCc1c(-c2ccc(Cl)cc2)ncn1Cc1cccc(-c2ccccc2)c1	-6.7	-3.6	2.4	-7.1	-0.8	-4.6
COc1cccc(-c2nc(CS(=O)(=O)CC(=O)N3CCN(C)CC3)c(C)o2)c1	0.9	-3.8	2.1	-22.2	-26.2	51.8*
CC(=O)Nc1ccc(NC(=O)CSc2ncc(C(=O)Nc3ccc(F)cc3)c(=O)n2C)cc1	17.6*	-1.0	0.7	-0.8	7.6	-1.3
Cc1cccc(OCC(=O)OCC(=O)NCC2CCCO2)c1C (configuration not stated)	1.9	5.8	1.4	-2.3	-3.2	-0.8
COc1cccc(/C=C2\SC(=S)N(C(Cc3ccccc3)C(=O)O)C2=O)c1 (configuration not stated)	-5.1	4.2	0.6	-7.5	1.1	-3.1
Cc1ccc(-c2nn(-c3ccccc3)cc2/C=N/NC(=O)c2ccc(Br)o2)cc1	-2.4	5.4	4.3	0.0	4.4	-1.6
Cc1ccc(NC(=O)C(NS(=O)(=O)c2cccc3nsnc23)C(C)C)nc1 (configuration not stated)	8.3	-7.7	1.2	-1.2	-15.8	-1.9
CCOc1ccc(CC(C(=O)NN)C(=O)NN)cc1CN(C)C	19.2*	-8.9	-0.6	2.9	-22.2	-1.0
Cc1ccc(C(=O)NCC(=O)OCC(=O)c2ccc(Br)s2)cc1	-3.6	-5.1	-0.5	-2.4	3.9	-3.6
CC(Oc1ccc(Cl)cc1)C(=O)NCC1CCCO1 (configuration not stated)	7.7	15.7	1.5	1.1	-14.6	-2.0
O=C1NC(=S)N/C1=C\c1ccc(Oc2ccc(C(F)(F)F)cc2[N+](=O)[O-])c(Cl)c1	15.1	-9.4	0.5	19.4*	18.4	3.4
CCCCS/C(=C(/C#N)C(N)=O)c1cc2c([nH]1)CCCC2	-29.1	7.0	-1.9	-16.2	34.3*	-6.9
COc1cc(/C=C2\SC(=Nc3ccccc3)NC2=O)cc(Cl)c1O	-22.1	45.4*	83.5*	-20.2	44.0*	64.4*
CCCOc1ccc(CNC(=S)Nc2ccccc2)cc1Cl	-11.6	12.0	10.5	-10.8	-4.3	0.6
S=C(Nc1ccc(Cl)c(Cl)c1)NC1CCN(Cc2ccccc2)CC1	3.3	33.4*	46.0*	-14.3	37.6*	18.7
Cc1nn(C)cc1C(C(=O)NC1CCCCC1)N(C(=O)c1cnccn1)c1ccc(Oc2ccccc2)cc1 (configuration not stated)	24.2*	-9.4	1.5	1.3	-10.8	-1.9
CC(=O)N1CCC(O)(c2ccc3c(c2)OCO3)CC1	1.9	4.7	-0.2	-3.1	-3.7	-1.9

Source: PubChem (The Scripps Research Institute Molecular Screening Center)
